# CSC inhib: blocks cancer stem cells | inhibition, % at 7.5 µM | 300,000 tested, 1.1% active | AID 2717 | cancer stem cell-like cells viability, luminescence; in the data active = inhibition above about 75%; inconclusive = no clear call, values can overlap the other calls; tested in HMLE shEcad cells
# T cruzi repl: blocks replication of Trypanosoma cruzi; inhibition, % (concentration not given with the values); AID 1885; T. cruzi beta-gal in NIH3T3, luminescence, 90 h; 300,000 tested, 1.4% active;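 active = mean inhibition across valid replicates above about 55%, limit read from the data; inconclusive = mean below that limit but half or more replicates reach it; inactive = mean below it, under half of replicates reach it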;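 also: signal also drops with host cell toxicity which is not excluded here; 0% = plate median of DMSO wells and 100% = zero luminescence signal; higher percent means less beta-gal luminescence so fewer parasites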
#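 System: NIH/3T3 fibroblasts plus reporter T. cruzi. Medium: DMEM plus 2% FBS. Probe or stimulus: 5000 reporter trypomastigotes per well. Compound: single 50 nL compound addition per well in DMSO. Incubation: co-culture of at least 90 h after 3 h attachment. Detection: GalScreen β-gal luminescence, detergent lysis, 60 min. Evaluation: parasite load inhibition, %.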
# H9c2 TAG inh: reduces triacylglycerol accumulation in H9c2 cells | Nile Red lipid (TAG) fluorescence; cells loaded with 200 µM oleic acid | inhibition, % at 12.5 µM | 230,000 tested, 0.66% active;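 active = pattern-corrected inhibition of lipid staining of at least 50% with the nuclear-stain viability signal not falling by more than 50%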;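 also: 0% = DMSO wells and 100% = triacsin C control wells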
# Beta apoptosis: beta cell apoptosis inhibition | INS-1E cytokine-induced death, ATP luminescence, 48 h; percent of positive-control rescue, neutral wells zero | protection from apoptosis, % (concentration not given with the values) | 300,000 tested, 0.8% active | AID 435005;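 active = Every replicate reaches about 75%, or at least half do and their mean reaches it too, limit read from the data; inconclusive = At least half of replicates reach the limit but their mean does not; inactive = Under half of replicates reach the limit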;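 also: 0% = cytokine-treated negative control wells and 100% = positive control rescue; higher means more ATP so stronger rescue from cytokine killing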
# Calb FLC: affects C. albicans growth with fluconazole; C. albicans CaCi-2 (fluconazole-resistant clinical isolate) + fluconazole, Alamar Blue growth, 48 h; growth inhibition, % (no concentration beside the values); 300,000 tested, 0.57% active; AID 1979;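 active = growth inhibition above about 58% in most replicates, limit read from the data, passing the limit was not always enough; inconclusive = exactly half the replicates above a set limit; inactive = most replicates below a set limit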;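 also: all wells also contain fluconazole at 8 µg/ml as a sub-toxic cotreatment; 0% = median of DMSO wells and 100% = median of geldanamycin control wells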
# Bfl-1 A1 inh: inhibitors of the anti-apoptotic protein A1, read as caspase activation. 330,000 tested, 0.066% active. caspase activation, % (concentration not given with the values). MEF A1-2A-BIM cells, Caspase-Glo 3/7 luminescence, 3 h; percent of clofoctol response, vehicle zero;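 active = over half of replicate activation scores above 10%, or exactly half above 10 with the replicate mean above 10; inconclusive = replicate mean below 10 yet half the replicates above 10; inactive = over half of replicates below 10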
# * hit, by the source's call; u = inconclusive; x = no result shown. Most compounds without a hit are left out; they make up all but 3.1% or so of the library.
SMILES,CSC inhib,T cruzi repl,H9c2 TAG inh,Beta apoptosis,Calb FLC,Bfl-1 A1 inh
Cc1ccc(S(=O)(=O)N(C(=N)N)c2nc(N(C)C)nc(N(C)C)n2)cc1,-18.3,55.0*,x,-3.5,-6.0,0.4
O=[N+]([O-])c1cc([N+](=O)[O-])c2cccnc2c1Oc1ccccc1O,19.8,7.7,x,-3.0,6.5,0.5
CCOc1ccc(C(C)=O)cc1COC(=O)c1ccc2c(c1)NC(=O)CS2,x,x,2.0,x,x,x
O=C(NNC(=O)C1CC(=O)N(Cc2ccccc2)C1)c1ccc(F)cc1 (stereo unspecified),-6.8,-2.7,-10.1,-5.0,4.5,0.4
CCn1c(O)c(/C=C2\C=NN=C2c2ccccc2)sc1=S,16.7,-15.8,-2.5,-6.1,48.3,0.6
O=C(NCC1CCCCC1)c1cccc(-c2ccc(O)cc2)c1,52.9,13.0,x,1.3,27.0,-0.5
CC(C)c1nnc(NC(=O)c2nc(S(=O)(=O)Cc3ccccc3)ncc2Cl)s1,x,-22.4,x,x,-2.4,x
O=S(=O)(NCC(c1cccnc1)N1CCN(Cc2ccccc2)CC1)c1ccc(F)cc1 (stereo unspecified),3.9,47.4,8.6,2.4,0.1,0.2
Cc1cc(-n2c(SCC(=O)Nc3ccc(Br)cc3)nc3n[nH]c(C)c3c2=N)ccc1Cl,55.8,7.1,x,33.0,23.2,2.2
Cc1noc(NS(=O)(=O)c2ccc(NC(=O)/C=C/c3ccccc3)cc2)c1C,-15.9,x,6.7,-5.5,x,-1.0
c1ccc2sc(N3CCOCC3)nc2c1,-3.1,-10.8,x,-1.3,10.3,-2.6
Cc1nc(NC(=O)c2ccccc2)sc1Cc1ccc2c(c1)OCO2,42.2,-11.1,x,12.8,-20.8,-0.2
CN(C)CCCn1c2c3ccccc3ccc2c2oc(=O)c3ccccc3c21,x,x,77.8*,x,x,x
CSc1nc(SCC(=O)NC(c2ccccc2)c2ccccc2)c2c3c(sc2n1)CN(C)CC3,34.9,64.3*,x,30.4,-15.5,0.6
COC(=O)C1CCCCN1C(=O)c1cc(COc2cccc3cnccc23)on1 (stereo unspecified),3.4,0.8,-12.8,101.3*,-9.1,-0.4
Brc1ccc2ncnc(Nc3ccc(N4CCOCC4)cc3)c2c1,-2.8,62.4*,x,-9.3,-29.7,0.1
COc1cc(CNc2ccc(N3CCCC3)cc2)cc(Cl)c1OC,50.8,73.2*,53.9*,62.6,87.4*,0.4
CCCCc1nnc(NC(=O)Cc2ccc(S(=O)(=O)N3CCOCC3)s2)s1,-9.8,x,-5.5,-9.5,x,0.1
Cc1cccc(NC(=O)CCC(=O)N2CCOCC2)n1,x,x,-16.9,1.0,x,0.3
CC(C)Cc1nc2oc3c(NCC(C)O)ncnc3c2c2c1CCCC2 (stereo unspecified),-6.8,2.7,6.5,0.3,-14.2,-0.6
Nc1nc(=S)c2ncn(C3OC(CO)C(O)C3O)c2[nH]1 (stereo unspecified),90.1*,-16.3,x,-3.5,-2.7,1.1
CCOc1ccc(Br)cc1C1=CC(=O)C[C@H](c2ccc(OC)cc2)C1,82.0*,x,24.1,9.1,x,0.9
CN(C)CCNc1ccc2nnn3c4ccc(O)cc4c(=O)c1c23,x,x,75.6,x,x,x
CN(C)c1ccc(C2/C(=C(/O)c3ccc(Br)cc3)C(=O)C(=O)N2C)cc1 (stereo unspecified),0.9,-0.6,x,0.5,-4.0,1.3
Cc1ccc(NC(=O)CCCn2c(=S)[nH]c3ccsc3c2=O)cc1C,-3.8,7.8,x,1.8,35.7,1.5
O=C(NNc1nc2ccc(Cl)cc2s1)c1cc(-c2cccs2)nc2ccccc12,109.5*,-30.1,20.6,6.5,86.1*,0.3
O=C1c2ccccc2C(=O)c2c1cccc2N1CCCC1,34.1,16.3,x,-0.5,80.3*,0.3
